{"source": "paper PMC9436332", "about": "(Proceedings of the National Academy of Sciences of the …, 2022)", "key": {"rat DRG neurons": {"tested_on": "rat DRG neurons", "type": "cell-based", "settings": "48 h"}, "[1]": {"tested_on": "quantified cysteines in the human proteome (22Rv1 cells)", "assay": "Cysteine-directed MS-ABPP", "type": "binding", "settings": "20 µM, 3 h, in situ; 22Rv1 and Ramos", "how_it_was_run": "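22Rv1 cells were plated at 15 million cells per 15-cm dish and treated the next day. Ramos cells were adjusted to 3 × 10⁶ cells/mL and rested 30 min before treatment. Cells got 20 μM test compound in situ for 3 h, then were washed in cold DPBS and frozen. Cells were probe-sonicated in cold PBS, and 2 mg/mL lysate was labelled with IA-DTB (10 mM DMSO stock) for 1 h at room temperature in the dark. Cysteines were quantified by LC-MS/MS/MS against DMSO.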"}, "mouse DRG neurons": {"tested_on": "mouse DRG neurons", "assay": "Vacor-induced neurite degeneration in mouse DRG neurons", "type": "cell-based", "settings": "for Degeneration Index (%): +50 μM Vacor alone"}, "WT-SARM1 [2]": {"tested_on": "WT-SARM1", "assay": "Gel-ABPP, in vitro treatment, WT-SARM1 recombinantly expressed in HEK293T cells", "type": "binding, human", "settings": "1 h; for effect of metabolite on MY-13B engagement of SARM1: 0.125-1 mM, MY-13B 20 µM"}, "SARM1-C311A": {"tested_on": "SARM1-C311A", "assay": "Gel-ABPP, in situ, SARM1-C311A mutant expressed in HEK293T cells", "type": "binding, human", "settings": "20 µM, 1 h", "how_it_was_run": "(§1)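 N-terminally FLAG-tagged human SARM1 (WT or C311A) was transiently expressed in HEK293T cells and treated 48 h post-transfection. Cells got either alkyne probe alone (20 μM, 1 h, in situ) or 3 h compound pretreatment followed by probe. Lysates (ice-cold DPBS with protease inhibitors, 1.0 mg/mL) underwent 1 h CuAAC with rhodamine-azide/TCEP/TBTA/CuSO₄. Analysis was SDS-PAGE in-gel fluorescence with background-subtracted band intensities; IC₅₀ by four-parameter fit; three independent experiments.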"}, "endogenous SARM1": {"molecular_target": "T1, endogenous SARM1 (Homo sapiens, UniProt Q6SZW1)", "T1 sequence (Q6SZW1 28-724)": "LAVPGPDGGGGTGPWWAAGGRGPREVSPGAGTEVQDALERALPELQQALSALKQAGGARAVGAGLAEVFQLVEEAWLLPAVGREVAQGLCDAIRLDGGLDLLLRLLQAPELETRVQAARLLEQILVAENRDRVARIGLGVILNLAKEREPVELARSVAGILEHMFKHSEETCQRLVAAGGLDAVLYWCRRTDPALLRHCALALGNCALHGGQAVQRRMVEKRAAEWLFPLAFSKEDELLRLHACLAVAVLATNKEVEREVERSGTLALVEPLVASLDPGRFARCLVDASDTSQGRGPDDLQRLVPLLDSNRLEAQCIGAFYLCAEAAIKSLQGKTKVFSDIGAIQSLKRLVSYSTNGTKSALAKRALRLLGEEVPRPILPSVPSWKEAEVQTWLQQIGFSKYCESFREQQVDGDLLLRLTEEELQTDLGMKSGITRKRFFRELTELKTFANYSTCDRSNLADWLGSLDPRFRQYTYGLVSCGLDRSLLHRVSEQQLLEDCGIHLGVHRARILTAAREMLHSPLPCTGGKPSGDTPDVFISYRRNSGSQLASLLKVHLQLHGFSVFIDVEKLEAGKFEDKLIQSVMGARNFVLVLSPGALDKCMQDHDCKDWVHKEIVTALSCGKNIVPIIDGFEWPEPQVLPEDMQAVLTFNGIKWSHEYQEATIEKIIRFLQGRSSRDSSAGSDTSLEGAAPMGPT", "type": "cell-based", "settings": "SH-SY5Y cells, vacor 50 µM, 0-8 h", "how_it_was_run": "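SH-SY5Y cells were pretreated in situ with compound for 3 h (0.1% DMSO), then given 50 μM vacor for 4 h. Pellets were resuspended in DPBS and quenched with cold methanol:acetonitrile (1:1) containing 100 pmol 8-Br-cADPR internal standard. Extraction used three freeze/sonication cycles, −20 °C for 1 h, centrifugation, drying and resuspension. cADPR was measured by LC-MS/MS, normalized to total protein; mean ± SEM of three independent experiments.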"}, "WT-SARM1 [3]": {"tested_on": "WT-SARM1", "assay": "Gel-ABPP, in situ, WT-SARM1 recombinantly expressed in HEK293T cells", "type": "binding, human", "settings": "1 h", "how_it_was_run": "as §1"}, "mouse SARM1": {"tested_on": "mouse SARM1", "assay": "Gel-ABPP, in situ, mouse SARM1 recombinantly expressed in HEK293T cells", "type": "binding", "settings": "20 µM, 1 h, compared with human SARM1"}, "SARM1": {"tested_on": "SARM1", "settings": "cited from earlier work"}}, "note": "“Also recorded” adds a separate entry of the source.", "data": [{"molecule": "C=CC(=O)N1[C@@H](c2ccc3c(c2)OCO3)c2[nH]c3ccccc3c2C[C@H]1C(=O)NC", "note": "[MY-9A]", "values": [{"measurement": "prevention of vincristine-induced neurite degeneration", "setting": "rat DRG neurons; 40 nM vincristine", "value": "weak activity"}, {"measurement": "off-target cysteines also engaged by the SARM1-inactive enantiomers", "setting": "[1]", "value": "DCTN4_C258, KEAP1_C151, PTGES2_C110, and UBR1_C1603"}, {"measurement": "blockade of vacor-induced neurite degeneration", "setting": "mouse DRG neurons; 1–20 µM, vacor 50 µM, over 48 h", "value": "ineffective"}]}, {"molecule": "NC(=O)c1ccc[n+]([C@@H]2O[C@H](COP(=O)([O-])OP(=O)(O)OC[C@H]3O[C@@H](n4cnc5c(N)ncnc54)[C@H](O)[C@@H]3O)[C@@H](O)[C@H]2O)c1", "note": "[NAD^+, nicotinamide adenine dinucleotide, reference compound]", "values": [{"measurement": "effect of metabolite on MY-13B engagement of SARM1", "setting": "WT-SARM1 [2]", "value": "neither metabolite affected MY-13B engagement"}]}, {"molecule": "C#CCNC(=O)[C@@H]1Cc2c([nH]c3ccccc23)[C@H](c2ccc3c(c2)OCO3)N1C(=O)C=C", "note": "[MY-13A]", "values": [{"measurement": "reactivity of alkyne probe with SARM1-C311A (gel-ABPP)", "setting": "SARM1-C311A", "value": "very low reactivity"}]}, {"molecule": "O=C(NCc1cccnc1)Nc1ccc([N+](=O)[O-])cc1", "note": "[vacor]", "values": [{"measurement": "Degeneration Index (%)", "setting": "mouse DRG neurons; 8 h", "value": "~60", "unit": "%"}, {"measurement": "Degeneration Index (%)", "setting": "mouse DRG neurons; 24 h", "value": "full degeneration"}, {"measurement": "induction of cADPR production", "setting": "endogenous SARM1", "value": "robust, time-dependent production of cADPR"}]}, {"molecule": "CC[C@]1(O)C[C@H]2CN(CCc3c([nH]c4ccccc34)[C@@](C(=O)OC)(c3cc4c(cc3OC)N(C=O)[C@H]3[C@@](O)(C(=O)OC)[C@H](OC(C)=O)[C@]5(CC)C=CCN6CC[C@]43[C@@H]65)C2)C1", "note": "[vincristine, reference compound]", "values": [{"measurement": "induction of neurite degeneration", "setting": "rat DRG neurons; vincristine 40 nM", "value": "robust neurite degeneration"}]}, {"molecule": "NC(=O)c1ccc[n+]([C@@H]2O[C@H](COP(=O)([O-])O)[C@@H](O)[C@H]2O)c1", "note": "[NMN, nicotinamide mononucleotide, reference compound]", "values": [{"measurement": "effect of metabolite on MY-13B engagement of SARM1", "setting": "WT-SARM1 [2]", "value": "neither metabolite affected MY-13B engagement"}]}, {"molecule": "C#CCNC(=O)[C@H]1Cc2c([nH]c3ccccc23)[C@@H](c2ccc3c(c2)OCO3)N1C(=O)C=C", "note": "[MY-13B]", "values": [{"measurement": "reactivity of alkyne probe with SARM1-C311A (gel-ABPP)", "setting": "SARM1-C311A", "value": "very low reactivity"}, {"measurement": "reactivity of alkyne probe with WT-SARM1 (gel-ABPP)", "setting": "WT-SARM1 [3]; 20 µM", "value": "reacted strongly"}, {"measurement": "labeling of recombinant mouse SARM1 by alkyne probe", "setting": "mouse SARM1", "value": "lower extent of labeling"}, {"measurement": "reactivity of alkyne probe with SARM1 in vitro", "setting": "WT-SARM1 [2]; 20 µM", "value": "stereoselective reactivity; also recorded: maintained stereoselective engagement"}]}, {"molecule": "COC(=O)c1c(C)nc(C)c(C(=O)OCC(C)C)c1-c1ccccc1N=O", "note": "[dHNN, dehydronitrosonisoldipine, reference compound]", "values": [{"measurement": "effect of C311 mutagenesis on inhibitory activity", "setting": "SARM1", "value": "only modestly impaired (∼twofold)"}, {"measurement": "engagement of SARM1_C311 (effect on MY-13B reactivity)", "setting": "WT-SARM1 [3]; 5–50 µM, 3 h pretreatment, MY-13B 20 µM", "value": "did not observe substantial alterations in MY-13B reactivity"}]}]}
